Bioassay records deposited in PubChem BioAssay by several laboratories.
PMI act = phosphomannose isomerase (human) activation; purified human PMI, coupled resazurin fluorescence, 20 min; stronger effect = higher value; 1 = vehicle control, 0 substrate-free wells; activation factor at 20 µM; hit rate 0.005% among 190,000; P34949;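 active means activation factor of 2 or more at 20 µM, relative to plate controls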
Target sequence (P34949 whole entry, looked up): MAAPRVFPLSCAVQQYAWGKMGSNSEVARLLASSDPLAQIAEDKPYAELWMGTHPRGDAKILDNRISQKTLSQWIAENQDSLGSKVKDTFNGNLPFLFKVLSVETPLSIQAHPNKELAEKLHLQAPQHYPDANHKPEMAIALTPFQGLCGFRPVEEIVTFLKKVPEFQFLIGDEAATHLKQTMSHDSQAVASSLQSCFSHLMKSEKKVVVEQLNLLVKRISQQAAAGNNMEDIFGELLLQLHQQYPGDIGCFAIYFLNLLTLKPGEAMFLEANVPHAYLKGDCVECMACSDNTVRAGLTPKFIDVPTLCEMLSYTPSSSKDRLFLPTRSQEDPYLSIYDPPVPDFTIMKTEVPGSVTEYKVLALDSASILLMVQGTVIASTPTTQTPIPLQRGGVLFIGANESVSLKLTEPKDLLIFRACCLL
PMI act satM6P = increases human PMI activity with near-saturating mannose 6-phosphate; P34949; activation factor at 20 µM; AID 1216; hit rate 0.34% among 190,000; coupled PMI enzyme assay, resazurin fluorescence, 20 min; stronger effect = higher value; 1 = untreated enzyme, 0 = substrate-free blank;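 active means activation factor of 2 or more at 20 µM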
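Test system: human phosphomannose isomerase with PGI, G6PDH, diaphorase coupling enzymes; Amount: PMI at 15 ng/mL final; Reagent: Mannose-6-phosphate 1.0 mM (near-saturating) plus 0.22 mM NADP+; Timing: 20 min, room temperature; Technique: resorufin fluorescence at Ex 544/Em 590 nm; Dosing: 20 µM single dose.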
HCT116 bCat-KO = beta-catenin-lacking colon tumor cell growth suppression. AID 818. viability, % at 10 µM. hit rate 1.5% among 140,000. HCT116 beta-catenin knockout viability, CellTiter-Glo, 60 h; stronger effect = lower value;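 active means viability at or under a set limit, the compound median less 4 SD, cut at about 6% in these data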;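 further: 0% = Hyamine 1622 control at 20 µM and 100% = untreated cell control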
Lmaj promast = reduces viability of Leishmania major promastigotes. AID 1063. hit rate 9% among 200,000. resazurin fluorescence viability. inhibition, % at 10 µM; in the data active means inhibition above about 50%;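 further: promastigotes grown with compound for 44 hours at 28 °C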
PTEN del growth = suppresses growth of cells with PTEN deletion; HCT116 PTEN-null viability, CellTiter-Glo, 60 h; stronger effect = lower value; viability, % at 10 µM; hit rate 1.2% among 140,000;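 active means viability at or below a set limit, 4 SD under the median of all tested compounds, cut at about 3.7% in these data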;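 further: PTEN knockout HCT116 line with beta catenin targeted HCT116 as companion control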
Starred values were filed as active, the others as inactive; . = no result given. Shown are actives, neighbours in structure and some others; about 9.6% of the full set was active somewhere.

SMILES	PMI act	PMI act satM6P	HCT116 bCat-KO	Lmaj promast	PTEN del growth
NNC(=O)c1sc2cc(C(F)(F)F)cnc2c1-c1cccnc1	1	1	.	4	.
O=C(NCCN1CCc2ccccc2C1)C1CCN(S(=O)(=O)N2CCCCC2)CC1	0.9	0.9	97	81*	94
Cc1ccc(CN(Cc2cccnc2)C(=O)CN2C(=O)COc3ccccc32)o1	0.9	0.8	77	73*	76
O=C(Cn1c2ccccc2c(=O)c2cc([N+](=O)[O-])ccc21)Nc1ccccc1Cl	1	1	47	22	54
CN(C)C(C(=O)NC1CCCCC1)c1ccc(Cl)cc1 (stereo not given)	0.9	1	74	5	67
CCNc1nc(NC(C)(C)C)nc(N2CCCCC2)n1	1	1	.	95*	.
O=C1C2C(C(=O)N1c1ccccc1)N1CCCN1C2c1ccccc1 (stereo not given)	1.1	1	.	-3	.
O=C(Nc1ccc(Cl)c([N+](=O)[O-])c1)c1ccncc1	0.9	0.9	82	19	91
Cc1ccc(C2=NNC3(CCOC(C)(C)C3)S2)cc1 (stereo not given)	1	1.1	.	1	.
CC(=O)Oc1ccc2ccccc2c1C(NC(=O)Cc1ccccc1)c1ccccc1 (stereo not given)	0.9	0.9	67	28	61
Cc1cc2c(cc1C)CSC(c1ccc3ccccc3c1O)SC2	0.8	0.9	102	-11	91
COc1cccc2cc(C(=O)NCCc3c[nH]c4ccccc34)c(=O)oc12	0.9	0.9	.	-5	.
CCCOc1ccc(C(=O)NNC(=S)NC(=O)CC)cc1	1.1	1.1	5.5*	95*	6
CCCC1=C(C(=O)OCC)C(c2ccncc2)n2ncnc2N1 (stereo not given)	1	0.9	100	7	115
N#CC1=CN(Cc2ccccc2)C=C(/C=N/Nc2ccccc2)C1	1.5	1.7	.	98*	.
O=C(O)CSc1ccc2nnc(-c3cccnc3)n2n1	1.2	1.1	.	-4	.
Cc1ccc(S(=O)(=O)N2CCN(C3CCN(Cc4ccccc4)CC3)CC2)cc1	0.9	0.9	77	98*	98
CN1/C(=C\C(=O)COC(=O)Cn2nnc(-c3ccccc3)n2)C(C)(C)c2ccccc21	0.9	0.9	17	90*	18
Cc1ccc(C)c(C(C)NC(=O)C2C3CCC(O3)C2C(=O)O)c1 (stereo not given)	0.9	0.9	89	-2	93
CCCCOc1ccc(C(=O)OC2CC(C)N(C)CC2C)cc1 (stereo not given)	0.9	0.9	54	98*	63
Cc1ccc(NC(=S)NCCN(C2CCCCC2)C2CCCC2)cc1	0.9	0.5	.	34	.
Cc1ccccc1NC(=O)c1ccc(CN2CCC(Cc3ccccc3)CC2)cc1	0.9	1	88	53*	97
O=C(Nc1nnc(-c2ccccc2Cl)o1)c1ccc(S(=O)(=O)N2CCCCCC2)cc1	1.2	1.1	18	99*	13
CC(C)NC(=S)N/N=C/c1ccc(C(C)(C)C)cc1	0.9	0.9	.	4	.
O=C(CSc1nc(O)c(Cc2ccccc2)c(=O)n1-c1ccccc1)N1CCOCC1	1	1	94	-7	99
SMILES	PMI act	PMI act satM6P	HCT116 bCat-KO	Lmaj promast	PTEN del growth
COc1ccc(CCc2nnc(CCC(=O)NCCc3ncccc3C)o2)cc1	.	.	.	-2	.
Cc1cc(C)n(-c2c(C)[nH]c3ccccc23)n1	1.3	1.2	.	-1	.
Cc1ccc(C(=O)NCCc2nnc(SCC(=O)Nc3nc(-c4ccccc4)cs3)n2C)cc1	1	1.1	1.0*	-5	0.8*
Cc1cccc(N(C(=O)c2nsc(Cl)c2Cl)C(C(=O)NC2CCCC2)c2ccc(O)cc2)c1C (stereo not given)	0.9	1	53	98*	49
CCC(=O)Nc1ccc(S(=O)(=O)Nc2ccc(Cl)nn2)cc1	1.1	1	90	48	91
COc1ccccc1-n1cnc2cc(NCc3cccs3)ccc21	0.8	0.8	18	96*	15
Nc1ccc(Oc2ccc3nc(-c4ccccc4)c(-c4ccccc4)nc3c2)cc1	0.9	0.9	54	66*	46
O=C(Nc1nc2ccccc2[nH]1)C1CCCC1	1	0.9	.	21	.
CCc1nnc(NS(=O)(=O)c2ccc(N3C(=O)c4ccc(C(=O)O)cc4C3=O)cc2)s1	1.1	1	.	-14	.
OCC1(CCCc2ccccc2)CCN(Cc2ccc(F)cc2)CC1	.	.	.	91*	.
